What all share (test): Radioligand binding
One test deals with T1, hA3AR (Homo sapiens, UniProt P0DMS8).
T1 sequence (P0DMS8 1-318): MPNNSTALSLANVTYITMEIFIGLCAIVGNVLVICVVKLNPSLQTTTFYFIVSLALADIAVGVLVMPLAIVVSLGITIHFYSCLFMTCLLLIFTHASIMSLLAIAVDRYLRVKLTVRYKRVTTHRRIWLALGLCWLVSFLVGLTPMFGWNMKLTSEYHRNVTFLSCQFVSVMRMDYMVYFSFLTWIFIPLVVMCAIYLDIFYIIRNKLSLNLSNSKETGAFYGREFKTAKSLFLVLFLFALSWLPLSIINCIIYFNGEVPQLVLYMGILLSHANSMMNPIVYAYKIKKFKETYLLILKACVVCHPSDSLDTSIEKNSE
The following applies: for hA2A/hA3 / hA1/hA3: selectivity ratio of Ki values. In outline:
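Displacement of [125I]AB-MECA binding on membranes from CHO cells expressing recombinant hA3AR. […] ADA (3 units/mL) was present during membrane preparation, a 30 min 30 °C preincubation and radioligand incubation. DMSO was ≤2% final. At least six competitor concentrations spanning 3 log units were used. Incubations ended by GF/B filtration and three rinses.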

The target in the next test is T2, hA1AR (Homo sapiens, UniProt P30542).
T2 sequence (P30542 1-326): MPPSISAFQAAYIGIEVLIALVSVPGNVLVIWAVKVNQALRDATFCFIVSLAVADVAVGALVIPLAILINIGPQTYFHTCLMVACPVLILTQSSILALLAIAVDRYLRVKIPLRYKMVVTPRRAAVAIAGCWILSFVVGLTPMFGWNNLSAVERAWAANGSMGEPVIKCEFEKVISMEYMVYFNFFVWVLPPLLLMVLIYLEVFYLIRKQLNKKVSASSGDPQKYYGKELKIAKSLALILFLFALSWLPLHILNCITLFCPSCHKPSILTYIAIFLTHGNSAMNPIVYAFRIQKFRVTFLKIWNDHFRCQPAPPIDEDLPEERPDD
The following applies: read-out: hA1 % of inhibition. The procedure, abridged: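 Membranes came from CHO cells expressing recombinant hA1AR, labelled with [3H]R-PIA. ADA (3 units/mL) was present during membrane preparation, a 30 min 30 °C preincubation and radioligand incubation. Test compound was dissolved in DMSO and diluted in buffer, DMSO ≤2% final. Incubations ended by GF/B filtration and three buffer rinses. The read-out is % inhibition of specific binding at a single concentration.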

The next test deals with hA2AAR (Homo sapiens, UniProt P29274). Conditions: for hA1/hA2A: selectivity ratio of Ki values.
Sequence of hA2AAR (P29274 whole entry): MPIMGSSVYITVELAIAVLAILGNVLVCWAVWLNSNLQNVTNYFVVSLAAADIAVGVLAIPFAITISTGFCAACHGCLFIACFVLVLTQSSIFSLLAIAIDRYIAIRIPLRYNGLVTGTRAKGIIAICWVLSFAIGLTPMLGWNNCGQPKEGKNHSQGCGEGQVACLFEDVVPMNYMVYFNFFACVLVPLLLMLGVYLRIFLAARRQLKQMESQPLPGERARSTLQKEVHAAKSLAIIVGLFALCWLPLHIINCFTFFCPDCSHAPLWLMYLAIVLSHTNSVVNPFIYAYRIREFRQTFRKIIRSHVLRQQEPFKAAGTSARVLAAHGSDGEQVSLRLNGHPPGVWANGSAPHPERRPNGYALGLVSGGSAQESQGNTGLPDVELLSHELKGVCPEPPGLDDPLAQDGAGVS

Where “and” joins values, the source holds several entries; their conditions need not be identical. Equal values may be shown once. Where a name gives a salt, the structure may show the parent alone.

For `C#CCCCC(=O)Nc1nc2nn(C)cc2c2nc(-c3ccco3)nn12` [Compound 20, N-(2-(furan-2-yl)-8-methyl-8H-pyrazolo[4,3-e][1,2,4]triazolo[1,5-c]pyrimidin-5-yl)hex-5-ynamide], the hA2A/hA3 at hA3AR was 48.4.

Take `Cn1cc2c(nc(NC(=O)Nc3ccc(CC(=O)NCCCCNC(=S)Nc4ccc(-c5c6ccc(=O)cc-6oc6cc(O)ccc56)c(C(=O)O)c4)cc3)n3nc(-c4ccco4)nc23)n1` [Compound 15, 5-(3-(4-(2-(4-(3-(2-(furan-2-yl)-8-methyl-8H-pyrazolo[4,3-e][1,2,4]triazolo[1,5-c]pyrimidin-5-yl)ureido)phenyl)acetamido)butyl)thioureido)-2-(6-hydroxy-3-oxo-3H-xanthen-9-yl)benzoate]: the hA2A/hA3 on hA3AR is listed as 0.82. Further, the inhibition at 10 µM at hA1AR came to 28%. Further, the hA1/hA2A on hA2AAR is more than 129.

For `Cn1cc2c(nc(NC(=O)Nc3ccc(CC(=O)NCCOCCOCCNC(=S)Nc4ccc(-c5c6ccc(=O)cc-6oc6cc(O)ccc56)c(C(=O)O)c4)cc3)n3nc(-c4ccco4)nc23)n1` [Compound 17, 5-(3-(2-(2-(2-(2-(4-(3-(2-(furan-2-yl)-8-methyl-8H-pyrazolo[4,3-e][1,2,4]triazolo[1,5-c]pyrimidin-5-yl)ureido)phenyl)acetamido)ethoxy)ethoxy)ethyl)thioureido)-2-(6-hydroxy-3-oxo-3H-xanthen-9-yl)benzoate], on hA3AR, the affinity, expressed as Ki, was 137 nM; the hA1/hA3 is listed as more than 73; the hA2A/hA3 is listed as 0.69. The inhibition at 10 µM at hA1AR was determined as 29%. Further, on hA2AAR, the Ki amounted to 95.7 nM and the hA1/hA2A was more than 94.

Take `Cn1cc2c(nc(NC(=O)Nc3ccc(CC(=O)NCCOCCOCCN)cc3)n3nc(-c4ccco4)nc23)n1.O=C(O)C(F)(F)F` [Compound 12, 2-(2-(2-(2-(4-(3-(2-(furan-2-yl)-8-methyl-8H-pyrazolo[4,3-e][1,2,4]triazolo[1,5-c]pyrimidin-5-yl)ureido)phenyl)acetamido)ethoxy)ethoxy)ethanamine trifluoroacetate salt]: at hA3AR, the hA1/hA3 is more than 520 and the hA2A/hA3 was found to be 14. In addition, the hA1/hA2A at hA2AAR was more than 37.4.

Regarding `C#CCCCCC(=O)Nc1nc2nn(C)cc2c2nc(-c3ccco3)nn12` [Compound 21, N-(2-(furan-2-yl)-8-methyl-8H-pyrazolo[4,3-e][1,2,4]triazolo[1,5-c]pyrimidin-5-yl)hept-6-ynamide], at hA3AR, the hA1/hA3 was 122 and 122.7; the hA2A/hA3 came to 20.7. The hA1/hA2A on hA2AAR came to 5.9.

Take `C#CCCCCCC(=O)Nc1nc2nn(C)cc2c2nc(-c3ccco3)nn12` [Compound 22, N-(2-(furan-2-yl)-8-methyl-8H-pyrazolo[4,3-e][1,2,4]triazolo[1,5-c]pyrimidin-5-yl)oct-7-ynamide]: at hA3AR, the hA1/hA3 is reported as more than 781 and the hA2A/hA3 turned out to be 37.6. Besides, the hA1/hA2A on hA2AAR is listed as more than 20.7.

For the compound `Cn1cc2c(nc(NC(=O)Nc3ccc(CC(=O)O)cc3)n3nc(-c4ccco4)nc23)n1` [Compound 3, 2-(4-(3-(2-(furan-2-yl)-8-methyl-8H-pyrazolo [4,3-e] [1,2,4]triazolo[1,5-c]pyrimidin-5-yl)ureido)phenyl)acetic acid], at hA2AAR, the hA1/hA2A is reported as more than 10.

Turning to `Cn1cc2c(nc(NC(=O)Nc3ccc(CC(=O)NCCCOCCOCCOCCCNC(=O)OC(C)(C)C)cc3)n3nc(-c4ccco4)nc23)n1` [Compound 8, tert-Butyl (1-(4-(3-(2-(furan-2-yl)-8-methyl-8H-pyrazolo [4,3-e][1,2,4]triazolo[1,5-c]pyrimidin-5-yl)ureido)phenyl)-2-oxo-7,10,13-trioxa-3-azahexadecan-16-yl)carbamate], at hA3AR, the hA1/hA3 is recorded as more than 121.3 and the hA2A/hA3 turned out to be 3.9. Besides, the hA1/hA2A at hA2AAR is recorded as more than 30.5.

On to `Cn1cc2c(nc(NC(=O)Nc3ccc(CC(=O)NCCCCCN)cc3)n3nc(-c4ccco4)nc23)n1` [Compound 11, N-(5-aminopentyl)-2-(4-(3-(2-(furan-2-yl)-8-methyl-8H-pyrazolo[4,3-e][1,2,4]triazolo[1,5-c]pyrimidin-5-yl)ureido)phenyl) acetamide trifluoroacetate salt], for which, at hA3AR, the hA1/hA3 is more than 3759 and the hA2A/hA3 is 76.3. For the same compound, the hA1/hA2A at hA2AAR is reported as more than 49.

Consider `Cn1cc2c(nc(NC(=O)Nc3ccc(CC(=O)NCCOCCOCCNC(=O)OC(C)(C)C)cc3)n3nc(-c4ccco4)nc23)n1` [Compound 7, tert-Butyl (2-(2-(2-(2-(4-(3-(2-(furan-2-yl)-8-methyl-8H-pyrazolo[4,3-e][1,2,4]triazolo[1,5-c]pyrimidin-5-yl)ureido)phenyl)acetamido)ethoxy)ethoxy)ethyl)carbamate], for which, at hA3AR, the hA1/hA3 is reported as more than 133.6 and the hA2A/hA3 was determined as 6.1. Besides, the hA1/hA2A on hA2AAR was more than 22.

With `Cn1cc2c(nc(NC(=O)Nc3ccc(CC(=O)NCCCN)cc3)n3nc(-c4ccco4)nc23)n1` [Compound 9, N-(3-aminopropyl)-2-(4-(3-(2-(furan-2-yl)-8-methyl-8H-pyrazolo[4,3-e][1,2,4]triazolo[1,5-c]pyrimidin-5-yl)ureido)phenyl) acetamide trifluoroacetate salt], on hA3AR, the hA1/hA3 is listed as more than 1240 and the hA2A/hA3 amounted to 21.7. Moreover, the hA1/hA2A at hA2AAR is more than 57.

`Cn1cc2c(nc(NC(=O)Nc3ccc(CC(=O)NCCCCN)cc3)n3nc(-c4ccco4)nc23)n1` [Compound 10, N-(4-aminobutyl)-2-(4-(3-(2-(furan-2-yl)-8-methyl-8H-pyrazolo[4,3-e][1,2,4]triazolo[1,5-c]pyrimidin-5-yl)ureido)phenyl) acetamide trifluoroacetate salt]: on hA3AR, the hA1/hA3 is recorded as more than 1666 and the hA2A/hA3 is on record as 28.6. Besides, the hA1/hA2A on hA2AAR is recorded as more than 58.

On to `Cn1cc2c(nc(NC(=O)Nc3ccc(CC(=O)NCCCCNC(=O)OC(C)(C)C)cc3)n3nc(-c4ccco4)nc23)n1` [Compound 5, tert-Butyl (4-(2-(4-(3-(2-(furan-2-yl)-8-methyl-8H-pyrazolo [4,3-e][1,2,4]triazolo[1,5-c]pyrimidin-5-yl)ureido)phenyl)acetamido)butyl)carbamate], for which, on hA3AR, the hA1/hA3 is more than 2890 and the hA2A/hA3 is recorded as 88. Besides, the hA1/hA2A at hA2AAR is more than 33.

On to `Cn1cc2c(nc(NC(=O)Nc3ccc(CC(=O)NCCCCCNC(=O)OC(C)(C)C)cc3)n3nc(-c4ccco4)nc23)n1` [Compound 6, tert-Butyl (5-(2-(4-(3-(2-(furan-2-yl)-8-methyl-8H-pyrazolo [4,3-e][1,2,4]triazolo[1,5-c]pyrimidin-5-yl)ureido)phenyl)acetamido)pentyl)carbamate], for which, at hA3AR, the hA1/hA3 is recorded as more than 2237 and the hA2A/hA3 worked out at 84.1. For the same compound, the hA1/hA2A at hA2AAR was more than 26.5.

Consider `Cn1cc2c(nc(NC(=O)Nc3ccc(CC(=O)NCCCNC(=O)OC(C)(C)C)cc3)n3nc(-c4ccco4)nc23)n1` [Compound 4, tert-Butyl (3-(2-(4-(3-(2-(furan-2-yl)-8-methyl-8H-pyrazolo [4,3-e][1,2,4]triazolo[1,5-c]pyrimidin-5-yl)ureido)phenyl)acetamido)propyl)carbamate], for which, on hA3AR, the hA1/hA3 was more than 3636 and the hA2A/hA3 stood at 54.5. The hA1/hA2A at hA2AAR is reported as more than 66.

Turning to `Cn1cc2c(nc(NC(=O)Nc3ccc(CC(=O)NCCCOCCOCCOCCCN)cc3)n3nc(-c4ccco4)nc23)n1.O=C(O)C(F)(F)F` [Compound 13, N-(3-(2-(2-(3-aminopropoxy)ethoxy)ethoxy)propyl)-2-(4-(3-(2-(furan-2-yl)-8-methyl-8H-pyrazolo[4,3-e][1,2,4]triazolo[1,5-c]pyrimidin-5-yl)ureido)phenyl)acetamide trifluoroacetate salt], at hA3AR, the hA1/hA3 is more than 970 and the hA2A/hA3 is listed as 30.3. Moreover, the hA1/hA2A at hA2AAR was more than 30.

With `C#CCCC(=O)Nc1nc2nn(C)cc2c2nc(-c3ccco3)nn12` [Compound 19, N-(2-(furan-2-yl)-8-methyl-8H-pyrazolo[4,3-e][1,2,4]triazolo[1,5-c]pyrimidin-5-yl)pent-4-ynamide], on hA3AR, the hA1/hA3 is listed as more than 909 and the hA2A/hA3 amounted to 16.5. Moreover, on hA1AR, the inhibition at 10 µM is 55%.

As a reminder, the inhibition is the change of the read-out against control, counted positive when it falls. For orientation: Ki means a dissociation constant, usually derived from enzyme kinetics or from competition with a known ligand.

(Values after article PMC7199890 (European journal of medicinal chemistry, 2019).)
